Data as given in ChEMBL document CHEMBL5329156, “Discovery and development of novel substituted monohydrazides as potent antifungal agents” (RSC Med Chem, 2023).
In brackets after ≈: the same amount, converted by molar mass. Activity calls are given as the source filed them. The rule behind the calls is not given here.

Columns and labels:
Candida albicans [1] = experiment: Antifungal activity against Candida albicans ATCC 10231 assessed as fungal growth inhibition by double dilution method; format: functional
Method in brief: (§1)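 Broth microdilution after CLSI M27-A3/M38-A2 with minor changes. Single colony grown overnight in YPD at 35 °C, 200 rpm. Compound final range 0.06-31.3 µg/mL; incubated 48 h at 35 °C.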

Candida albicans [2] = experiment: Antifungal activity against Candida albicans ATCC 64124 assessed as fungal growth inhibition by double dilution method; format: functional
Method in brief: (§2)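 Broth microdilution after CLSI M27-A3/M38-A2 with minor modifications. A single colony was grown overnight in YPD at 35 °C with shaking at 200 rpm. Cells were mixed 1:1 with compound (final 0.06-31.3 µg/mL, from DMSO stocks) and incubated 48 h at 35 °C.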

Candida albicans [3] = experiment: Antifungal activity against itraconazole/fluconazole susceptible Candida albicans ATCC MYA-2876 assessed as fungal growth inhibition by double dilution method; format: functional; method in brief: as §2
Candida albicans [4] = experiment: Antifungal activity against itraconazole/fluconazole resistant Candida albicans ATCC 90819 assessed as fungal growth inhibition by double dilution method; format: functional; method in brief: as §2
Candida albicans [5] = experiment: Antifungal activity against itraconazole/fluconazole susceptible Candida albicans ATCC MYA-2310 assessed as fungal growth inhibition by double dilution method; format: functional; method in brief: as §2
Candida albicans [6] = experiment: Antifungal activity against itraconazole/fluconazole resistant Candida albicans ATCC MYA-1237 assessed as fungal growth inhibition by double dilution method; format: functional; method in brief: as §2
Candida albicans [7] = experiment: Antifungal activity against itraconazole/fluconazole resistant Candida albicans ATCC MYA-1003 assessed as fungal growth inhibition by double dilution method; format: functional; method in brief: as §2
Nakaseomyces glabratus [8] = experiment: Antifungal activity against Candida glabrata ATCC 2001 assessed as fungal growth inhibition by double dilution method; format: functional; method in brief: as §1
Pichia kudriavzevii [9] = experiment: Antifungal activity against Pichia kudriavzevii ATCC 6258 assessed as fungal growth inhibition by double dilution method; format: functional; method in brief: as §1
Nakaseomyces glabratus [10] = experiment: Antifungal activity against Candida glabrata ATCC 22019 assessed as fungal growth inhibition by double dilution method; format: functional; method in brief: as §1
[Candida] auris [11] = Antifungal activity against Candida auris AR Bank # 0384 assessed as fungal growth inhibition by double dilution method; format: functional; settings: Candidozyma auris; method in brief: as §1
[Candida] auris [12] = Antifungal activity against Candida auris AR Bank # 0390 assessed as fungal growth inhibition by double dilution method; format: functional; settings: Candidozyma auris; method in brief: as §1
Cryptococcus neoformans = experiment: Antifungal activity against Cryptococcus neoformans ATCC MYA-895 assessed as fungal growth inhibition by double dilution method; format: functional; method in brief: as §1
Aspergillus terreus = experiment: Antifungal activity against Aspergillus terreus ATCC MYA-3633 assessed as fungal growth inhibition by double dilution method; format: functional
Aspergillus fumigatus [13] = experiment: Antifungal activity against Aspergillus fumigatus NRRL 163 assessed as fungal growth inhibition by double dilution method; format: functional
Aspergillus flavus = experiment: Antifungal activity against Aspergillus flavus ATCC MYA-3631 assessed as fungal growth inhibition by double dilution method; format: functional
Aspergillus nidulans = experiment: Antifungal activity against Aspergillus nidulans ATCC 38163 assessed as fungal growth inhibition by double dilution method; format: functional
Aspergillus fumigatus [14] = experiment: Antifungal activity against Aspergillus fumigatus NRRL 5109 assessed as fungal growth inhibition by double dilution method; format: functional
Aspergillus fumigatus [15] = experiment: Antifungal activity against Aspergillus fumigatus NRRL 6113 assessed as fungal growth inhibition by double dilution method; format: functional
[Candida] auris [16] = Antifungal activity against Candida auris AR Bank # 381 assessed as fungal growth inhibition by double dilution method; format: functional; settings: Candidozyma auris; method in brief: as §1
[Candida] auris [17] = Antifungal activity against Candida auris AR Bank # 382 assessed as fungal growth inhibition by double dilution method; format: functional; settings: Candidozyma auris; method in brief: as §1
[Candida] auris [18] = Antifungal activity against Candida auris AR Bank # 383 assessed as fungal growth inhibition by double dilution method; format: functional; settings: Candidozyma auris; method in brief: as §1
[Candida] auris [19] = Antifungal activity against Candida auris AR Bank # 384 assessed as fungal growth inhibition by double dilution method; format: functional; settings: Candidozyma auris; method in brief: as §1
[Candida] auris [20] = Antifungal activity against Candida auris AR Bank # 385 assessed as fungal growth inhibition by double dilution method; format: functional; settings: Candidozyma auris; method in brief: as §1
[Candida] auris [21] = Antifungal activity against Candida auris AR Bank # 386 assessed as fungal growth inhibition by double dilution method; format: functional; settings: Candidozyma auris; method in brief: as §1
[Candida] auris [22] = Antifungal activity against Candida auris AR Bank # 387 assessed as fungal growth inhibition by double dilution method; format: functional; settings: Candidozyma auris; method in brief: as §1
[Candida] auris [23] = Antifungal activity against Candida auris AR Bank # 388 assessed as fungal growth inhibition by double dilution method; format: functional; settings: Candidozyma auris; method in brief: as §1
[Candida] auris [24] = Antifungal activity against Candida auris AR Bank # 389 assessed as fungal growth inhibition by double dilution method; format: functional; settings: Candidozyma auris; method in brief: as §1
[Candida] auris [25] = Antifungal activity against Candida auris AR Bank # 390 assessed as fungal growth inhibition by double dilution method; format: functional; settings: Candidozyma auris; method in brief: as §1
Candida duobushaemulonii [26] = experiment: Antifungal activity against Candida duobushaemulonii AR Bank # 391 assessed as fungal growth inhibition by double dilution method; format: functional; settings: Candidozyma duobushaemuli; method in brief: as §1
Candida duobushaemulonii [27] = experiment: Antifungal activity against Candida duobushaemulonii AR Bank # 392 assessed as fungal growth inhibition by double dilution method; format: functional; settings: Candidozyma duobushaemuli; method in brief: as §1
[Candida] haemuloni [28] = Antifungal activity against Candida haemulonii AR Bank # 393 assessed as fungal growth inhibition by double dilution method; format: functional; settings: Candidozyma haemuli; method in brief: as §1
Candida duobushaemulonii [29] = experiment: Antifungal activity against Candida duobushaemulonii AR Bank # 394 assessed as fungal growth inhibition by double dilution method; format: functional; settings: Candidozyma duobushaemuli; method in brief: as §1
[Candida] haemuloni [30] = Antifungal activity against Candida haemulonii AR Bank # 395 assessed as fungal growth inhibition by double dilution method; format: functional; settings: Candidozyma haemuli; method in brief: as §1
Kodamaea ohmeri = experiment: Antifungal activity against Kodamaea ohmeri AR Bank # 396 assessed as fungal growth inhibition by double dilution method; format: functional; method in brief: as §1
Pichia kudriavzevii [31] = experiment: Antifungal activity against Pichia kudriavzevii AR Bank # 397 assessed as fungal growth inhibition by double dilution method; format: functional; method in brief: as §1
Clavispora lusitaniae = experiment: Antifungal activity against Clavispora lusitaniae AR Bank # 398 assessed as fungal growth inhibition by double dilution method; format: functional; method in brief: as §1
Saccharomyces cerevisiae [32] = experiment: Antifungal activity against Saccharomyces cerevisiae AR Bank # 399 assessed as fungal growth inhibition by double dilution method; format: functional; method in brief: as §1
Saccharomyces cerevisiae [33] = experiment: Antifungal activity against Saccharomyces cerevisiae AR Bank # 400 assessed as fungal growth inhibition by double dilution method; format: functional; method in brief: as §1
Candida albicans [34] = experiment: Antibiofilm activity against Candida albicans ATCC 10231 assessed as reduction in biofilm production at 1.96 to 3.9 microg/ml by biofilm formation assay; format: functional, organism-based; settings: dose 1.96-3.9 µg/ml

Row | Compound | MIC (Candida albicans [1]) [mg/L] | MIC (Candida albicans [2]) [mg/L] | MIC (Candida albicans [3]) [mg/L] | MIC (Candida albicans [4]) [mg/L] | MIC (Candida albicans [5]) [mg/L] | MIC (Candida albicans [6]) [mg/L] | MIC (Candida albicans [7]) [mg/L] | MIC (Nakaseomyces glabratus [8]) [mg/L] | MIC (Pichia kudriavzevii [9]) [mg/L] | MIC (Nakaseomyces glabratus [10]) [mg/L] | MIC ([Candida] auris [11]) [mg/L] | MIC ([Candida] auris [12]) [mg/L] | MIC (Cryptococcus neoformans) [mg/L] | MIC (Aspergillus terreus) [mg/L] | MIC (Aspergillus fumigatus [13]) [mg/L] | MIC (Aspergillus flavus) [mg/L] | MIC (Aspergillus nidulans) [mg/L] | MIC (Aspergillus fumigatus [14]) [mg/L] | MIC (Aspergillus fumigatus [15]) [mg/L] | MIC ([Candida] auris [16]) [mg/L] | further results
1 | COc1ccc(NNC(=O)c2ccccn2)cc1 | 0.12 (≈ 0.493 µM) | 0.98 (≈ 4.03 µM) | 1.95 (≈ 8.02 µM) | 0.49 (≈ 2.01 µM) | 0.98 (≈ 4.03 µM) | 0.98 (≈ 4.03 µM) | 0.98 (≈ 4.03 µM) | 0.98 (≈ 4.03 µM) | 0.49 (≈ 2.01 µM) | 3.9 (≈ 16 µM) | 3.9 (≈ 16 µM) | 0.12 (≈ 0.493 µM) | 0.49 (≈ 2.01 µM) | 31.3 (≈ 129 µM) | > 31.3 | > 31.3 | 0.49 (≈ 2.01 µM) | > 31.3 | 31.3 (≈ 129 µM) | 1.95 (≈ 8.02 µM) | MIC ([Candida] auris [17]): 1.95 mg/L (≈ 8.02 µM); MIC ([Candida] auris [18]): 1.95 mg/L (≈ 8.02 µM); MIC ([Candida] auris [19]): 3.9 mg/L (≈ 16 µM); MIC ([Candida] auris [20]): 0.98 mg/L (≈ 4.03 µM); MIC ([Candida] auris [21]): 0.24 mg/L (≈ 0.987 µM); MIC ([Candida] auris [22]): 0.49 mg/L (≈ 2.01 µM); MIC ([Candida] auris [23]): 0.49 mg/L (≈ 2.01 µM); MIC ([Candida] auris [24]): 0.24 mg/L (≈ 0.987 µM); MIC ([Candida] auris [25]): 0.12 mg/L (≈ 0.493 µM); MIC (Candida duobushaemulonii [26]): 0.98 mg/L (≈ 4.03 µM); MIC (Candida duobushaemulonii [27]): 0.98 mg/L (≈ 4.03 µM); MIC ([Candida] haemuloni [28]): 0.49 mg/L (≈ 2.01 µM); MIC (Candida duobushaemulonii [29]): 0.98 mg/L (≈ 4.03 µM); MIC ([Candida] haemuloni [30]): 0.49 mg/L (≈ 2.01 µM); MIC (Kodamaea ohmeri): 0.49 mg/L (≈ 2.01 µM); MIC (Pichia kudriavzevii [31]): 0.49 mg/L (≈ 2.01 µM); MIC (Clavispora lusitaniae): 0.98 mg/L (≈ 4.03 µM); MIC (Saccharomyces cerevisiae [32]): 1.95 mg/L (≈ 8.02 µM); MIC (Saccharomyces cerevisiae [33]): 0.98 mg/L (≈ 4.03 µM); Activity (Candida albicans [34]): Active
2 | COc1cccc(NNC(=O)c2ccccn2)c1 | 0.24 (≈ 0.987 µM) | 0.98 (≈ 4.03 µM) | 0.98 (≈ 4.03 µM) | 1.95 (≈ 8.02 µM) | 1.95 (≈ 8.02 µM) | 1.95 (≈ 8.02 µM) | 0.98 (≈ 4.03 µM) | 15.6 (≈ 64.1 µM) | 0.49 (≈ 2.01 µM) | 3.9 (≈ 16 µM) | 0.98 (≈ 4.03 µM) | 0.98 (≈ 4.03 µM) | 0.24 (≈ 0.987 µM) | 3.9 (≈ 16 µM) | 7.8 (≈ 32.1 µM) | > 31.3 | 1.95 (≈ 8.02 µM) | 3.9 (≈ 16 µM) | > 31.3 | 3.9 (≈ 16 µM) | MIC ([Candida] auris [17]): 0.98 mg/L (≈ 4.03 µM); MIC ([Candida] auris [18]): 0.98 mg/L (≈ 4.03 µM); MIC ([Candida] auris [19]): 0.98 mg/L (≈ 4.03 µM); MIC ([Candida] auris [20]): 3.9 mg/L (≈ 16 µM); MIC ([Candida] auris [21]): 0.49 mg/L (≈ 2.01 µM); MIC ([Candida] auris [22]): 0.49 mg/L (≈ 2.01 µM); MIC ([Candida] auris [23]): 3.9 mg/L (≈ 16 µM); MIC ([Candida] auris [24]): 0.49 mg/L (≈ 2.01 µM); MIC ([Candida] auris [25]): 0.98 mg/L (≈ 4.03 µM); MIC (Candida duobushaemulonii [26]): 1.95 mg/L (≈ 8.02 µM); MIC (Candida duobushaemulonii [27]): 1.95 mg/L (≈ 8.02 µM); MIC ([Candida] haemuloni [28]): 0.49 mg/L (≈ 2.01 µM); MIC (Candida duobushaemulonii [29]): 0.98 mg/L (≈ 4.03 µM); MIC ([Candida] haemuloni [30]): 0.49 mg/L (≈ 2.01 µM); MIC (Kodamaea ohmeri): 0.49 mg/L (≈ 2.01 µM); MIC (Pichia kudriavzevii [31]): 0.49 mg/L (≈ 2.01 µM); MIC (Clavispora lusitaniae): 1.95 mg/L (≈ 8.02 µM); MIC (Saccharomyces cerevisiae [32]): 7.8 mg/L (≈ 32.1 µM); MIC (Saccharomyces cerevisiae [33]): 7.8 mg/L (≈ 32.1 µM); Activity (Candida albicans [34]): Active
